Source: ChEMBL document CHEMBL1139327, “Synthesis and biological properties of Pachastrissamine (jaspine B) and diastereoisomeric jaspines” (2009)
The source made the active and inactive calls. The calls are words filed in the database; no cut-off is given here.

Columns and labels:
[1] = tested on: A549; assay: Cytotoxicity against human A549 cells after 24 hrs by MTT assay; format: functional; conditions: A549, 24 h, read-out: LD50 (the source's name)
How it was run: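 Human alveolar epithelial A549 cells (ATCC) grown in HAM F12 with glutamine plus 10% FBS at 37 °C, 5% CO2. Seeded at 10^5 cells/well; after 24 h, medium renewed and compounds (ethanol stocks; vehicle control 0.1% ethanol) added to final 0.02–400 µM for 24 h. Viable cells by MTT; LD50 from concentration–response; means of three independent experiments with triplicates.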

[2] = tested on: A549; assay: Cytotoxicity against human A549 cells assessed as PI positive cells after 24 hrs by flow cytometry; format: functional, cell-based
How it was run: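 A549 cells exposed 24 h to a range of compound concentrations, harvested by brief trypsinization, double-stained with Alexa Fluor 488 annexin V and propidium iodide, analysed by flow cytometry; percentage of cells positive for annexin V, PI or both scored against untreated control.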

[3] = tested on: A549; assay: Cytotoxicity against human A549 cells after 24 hrs by MTT assay in presence of 3-methyladenine; format: functional
How it was run: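 A549 (HAM F12/glutamine, 10% FBS, 37 °C, 5% CO2) pretreated 2 weeks with 10 mM 3-MA in flask, medium changed every 2 days. Then 10^5 cells/well seeded in medium with 3-MA plus compounds at 0.02–400 μM final (ethanol vehicle, 0.1%), 24 h. Viability by MTT, LD50 derived. Means SD, three independent experiments, triplicates.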

[4] = tested on: A549; assay: Cytotoxicity against human A549 cells after 24 hrs by MTT assay in absence of 3-methyladenine; format: functional
How it was run: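 A549 (ATCC) grown in HAM F12 with glutamine + 10% FBS, 37 °C, 5% CO2. Seeded 10^5 cells/well, medium renewed after 24 h, then exposed 24 h to 0.02–400 μM final (ethanol stock; 0.1% ethanol vehicle control). Viable cells by MTT; LD50 taken from curves. Means SD, three independent experiments in triplicate.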

[5] = tested on: A549; assay: Induction of 3-methyladenine-inhibited autophagy in human A549 cells assessed as increase in ceramide levels

Row | SMILES | CC50 [1] [nM] | Activity [2] | Activity [3] | Activity [4] [µM] | Activity [5]
1 | CCCCCCCCCCCCCC[C@@H]1OC[C@H](N)[C@H]1O | 1500 | Dose-dependent effect | inactive | – | –
2 | CCCCCCCCCCCCCC[C@H](O)[C@@H](O)[C@@H](N)CO | – | – | 29.4 µM | 28.2 | –
3 | CCCCCCCCCCCCCC[C@H]1OC[C@H](N)[C@H]1O | 2500 | Dose-dependent effect | inactive | – | –
4 | CCCCCCCCCCCCCC[C@H]1OC[C@H](N)[C@@H]1O [2-EPI JASPINE B] | 1250 | Dose-dependent effect | inactive | – | –
5 | CCCCCCCCCCCCCC[C@@H]1OC[C@H](N)[C@@H]1O [PACHASTRISSAMINE] | 130 | Dose-dependent effect | inactive | – | Dose-dependent effect
